MLLE-PAM2 inh = blocks PAM2 peptide binding to the PABP1 MLLE domain; P11940; GST-MLLE / FITC-PAM2 fluorescence polarization; inhibition, % at 20 µM; 360,000 compounds, 0.36% hits; AID 588489; in the data active means inhibition above about 35%, passing the limit was not always enough
EBNA-1 inh = blocks EBNA-1 binding to DNA. inhibition, % at 14.8 µM. EBNA-1 DNA binding, fluorescence polarization. 300,000 compounds, 0.34% hits; in the data active means inhibition above about 28%
HCV NS3 hel inh = blocks Hepatitis C virus NS3 helicase unwinding | NS3 helicase DNA unwinding, Cy5 molecular beacon fluorescence | inhibition, % at 10.9 µM | 290,000 compounds, 0.56% hits;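 active means inhibition above the mean of all tested compounds plus 3 SD, set per campaign, cut at about 35% in these data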
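System: NS3 helicase fragment of HCV / Schedule: 1 h at 25 °C / Control set: DMSO alone as 0% and 110 µM thioflavine S as 100% / Reagent: Cy5/quencher beacon DNA duplex and ATP to start / Technique: Cy5 fluorescence / Replication: singlicate / Evaluation: % inhibition of end-to-start signal ratio versus controls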
PABP polyA inh = blocks human PABP binding to poly(A) RNA. AID 2014. inhibition, % at 35 µM. 290,000 compounds, 1% hits. P11940. fluorescence polarization;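 further: calls also rest on retests at 20 µM and on dose response follow-up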
eIF4H inh = inhibitors of RNA binding by human eIF4H; inhibition, % at 35 µM; 290,000 compounds, 0.94% hits; Q15056; eIF4H fluorescence polarization binding assay; AID 2012;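 further: calls also rest on retests at 20 µM and on dose response follow-up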
ZTA counter = counter-screen for EBNA-1 inhibitors: inhibitors of Epstein-Barr virus ZTA; P03206; ZTA-DNA binding, fluorescence polarization; inhibition, % at 11 µM; 320,000 compounds, 0.15% hits; AID 2234; in the data active means inhibition above about 33%
Target sequence (P03206 whole entry, looked up): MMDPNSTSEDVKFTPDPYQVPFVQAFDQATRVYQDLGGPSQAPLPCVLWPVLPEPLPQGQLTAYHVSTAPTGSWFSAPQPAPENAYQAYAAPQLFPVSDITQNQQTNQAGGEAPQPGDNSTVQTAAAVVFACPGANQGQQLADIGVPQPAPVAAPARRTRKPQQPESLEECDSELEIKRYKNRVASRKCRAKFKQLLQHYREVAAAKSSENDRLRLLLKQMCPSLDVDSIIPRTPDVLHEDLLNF
A number is an active result; n = inactive; u = inconclusive; x = no result shown; + = active, no number. Hits are enriched below; roughly 2.1% of the tested compounds scored in any of these assays. Unless noted, how the calls were made is not given here.

SMILES	MLLE-PAM2 inh	EBNA-1 inh	HCV NS3 hel inh	PABP polyA inh	eIF4H inh	ZTA counter
Cc1ccccc1CCNCc1cc2cccc(C)c2[nH]c1=O	n	n	n	n	n	n
CC(C)C(=O)NC(Oc1ccccc1Cl)C(Cl)(Cl)Cl (stereo not given)	n	n	n	n	n	n
CCCC[N+]12CCC(CC1)C(C(O)(c1ccccc1)c1ccccc1)C2 (stereo not given)	n	n	n	n	+	n
C=CCC1(Cc2ccsc2)C(=O)NC(=O)NC1=O	n	x	x	x	x	x
CNc1ccc2nc3ccccc3[n+](C)c2c1	86	45	n	u	u	83
COc1ccc(C(=O)C2CCCN(Cc3ccc(C)s3)C2)c(OC)c1 (stereo not given)	n	n	n	n	n	n
COc1ccc(N2C(=O)/C(=C/c3cc(C)n(-c4ccc(C)cn4)c3C)C(=O)NC2=S)c(OC)c1	n	n	n	+	n	n
C[N+](C)(C)CCc1ccc(O)cc1	n	n	n	55	u	n
Cn1cc(NC(=O)CCl)cn1	n	n	n	n	1.5	n
COC(=O)c1cccc(NC(=O)N2C[C@H]3C[C@@H](C2)c2cccc(=O)n2C3)c1	n	n	n	n	n	n
O=c1c2ccccc2[se]n1-c1ccccc1	37	n	n	n	n	n
NC(=O)c1ccc(N=Cc2c(O)n(Cc3ccco3)c(=O)[nH]c2=O)cc1	n	n	n	9.7	n	n
CCN1C(=O)/C(=C/c2ccc3c(c2)CCN3CCCCl)C(=O)NC1=S	n	n	n	n	n	n
COc1cccc(O)c1CN1CCCC(C(=O)c2sccc2C)C1 (stereo not given)	n	n	n	n	n	n
OC(c1cccc(Cl)c1)(c1cccc(Cl)c1)C1CN2CCC1CC2 (stereo not given)	n	n	n	n	n	n
COc1cc2c(cc1OC)C(c1c(O)n(CCc3ccccc3)c(=S)[nH]c1=O)NCC2 (stereo not given)	x	n	n	40	u	n
c1ccc(OCC2CO2)cc1 (stereo not given)	n	x	x	x	x	n
COc1ccc(C(=O)C2CCCN(Cc3cccc(C)n3)C2)c(OC)c1 (stereo not given)	n	n	n	59	92	n
c1cncc(C2Nc3cccc4cccc(c34)N2)c1	n	n	n	60	92	n
COc1ccc(OC)c(N2C(=O)NC(=O)/C(=C/c3ccc([N+](=O)[O-])s3)C2=O)c1	n	n	n	n	n	n
C=CCn1c(O)c(/C=C2\C=Nc3ccccc32)c(=O)[nH]c1=O	n	n	n	58	u	n
c1ccc(-c2[nH]c[n+](CC3CO3)c2-c2ccccc2)cc1 (stereo not given)	x	n	n	n	n	40
CC1C(C)N1CC(O)Cn1ccnc1[N+](=O)[O-] (stereo not given)	n	n	n	n	n	n
O=c1[nH]c(=S)n(Cc2ccco2)c(O)c1C=NCc1cccs1	n	n	n	34	53	n
c1cncc(C2CCCCN2)c1 (stereo not given)	n	n	n	n	n	n
SMILES	MLLE-PAM2 inh	EBNA-1 inh	HCV NS3 hel inh	PABP polyA inh	eIF4H inh	ZTA counter
CCCCCCCCc1ccc(O)cc1	n	x	x	x	x	n
CCN1C(=O)/C(=C\c2ccc([N+](=O)[O-])s2)C(=O)NC1=S	x	x	n	3.4	52	x
COc1ccc(CN2Cc3cc(N4CCCCC4)ccc3-n3nncc3C2)cc1	n	x	x	x	x	x
CC(=O)NC1=C(N2CC2C)C(=O)C(NC(C)=O)=C(N2CC2C)C1=O (stereo not given)	n	x	x	x	x	x
CN1/C(=C\C=C\C2=[N+](C)c3ccc4ccccc4c3C2(C)C)C(C)(C)c2ccccc21	x	101	n	u	u	+
CCOC(=O)[C@]1(C#N)[C@@H]2C=CC(C(C)=O)=CN2[C@@H](C(N)=O)[C@@H]1c1ccsc1	n	n	n	66	57	n
COc1ccc(C2CC(c3c(O)n(CCc4ccccc4)c(=O)[nH]c3=O)=NN2)cc1OC (stereo not given)	n	n	n	n	n	n
Cc1ccc(-n2c(C)cc(/C=C3/C(=O)NC(=O)N(C)C3=O)c2C)cc1	n	n	n	n	u	n
